Here are results for 10 molecules from ChEMBL document CHEMBL1156948, “Statistical molecular design of a focused salicylidene acylhydrazide library and multivariate QSAR of inhibition of type III secretion in the Gram-negative bacterium Yersinia” (Bioorg Med Chem, 2010).

The subject of data set [1] is Yersinia pseudotuberculosis YPIII. The data set can be described thus: Inhibition of T3S in Yersinia pseudotuberculosis YPIII expressing yopE-luxAB at 3.13 uM after 3 hrs by luciferase reporter gene assay. Put shortly:
(§1)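 Strain YPIII pIB102 (yopE-luxAB) grown overnight at room temperature in BHI with 5 mM EGTA and 20 mM MgCl2 (calcium depletion), adjusted to OD600 0.088–0.095. Compound added from DMSO at 1.56–200 µM final (eight concentrations). Shaken 1 h at room temperature, then 2 h at 37 °C. Decanal added and light emission read immediately. Triplicates, repeated at least three times.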

Data set [2] has the same test system. The data set can be described thus: Inhibition of T3S in Yersinia pseudotuberculosis YPIII expressing yopE-luxAB at 6.25 uM after 3 hrs by luciferase reporter gene assay. Put shortly:
as §1

For data set [3] the test system is unchanged. Briefly: Inhibition of T3S in Yersinia pseudotuberculosis YPIII expressing yopE-luxAB at 12.5 uM after 3 hrs by luciferase reporter gene assay. The gist of the method: as §1
For data set [4] the test system is unchanged. Briefly: Inhibition of T3S in Yersinia pseudotuberculosis YPIII expressing yopE-luxAB at 25 uM after 3 hrs by luciferase reporter gene assay. The gist of the method: as §1
Data set [5] has the same test system. Briefly: Inhibition of T3S in Yersinia pseudotuberculosis YPIII expressing yopE-luxAB at 50 uM after 3 hrs by luciferase reporter gene assay. The gist of the method:
as §1
Background: In a reporter assay the amount or activity of a reporter protein is the signal.

The test system is the same in data set [6]. The data set can be described thus: Inhibition of T3S in Yersinia pseudotuberculosis YPIII expressing yopE-luxAB at 100 uM after 3 hrs by luciferase reporter gene assay. Put shortly: as §1
Data set [7] shares this test system. The data set can be described thus: Inhibition of T3S in Yersinia pseudotuberculosis YPIII expressing yopE-luxAB at 200 uM after 3 hrs by luciferase reporter gene assay. The gist of the method: as §1
Data set [8] concerns the target Tyrosine-protein phosphatase YopH (Yersinia pseudotuberculosis serotype I (strain IP32953)) (UniProt P08538). The data set can be described thus: Inhibition of YopH in Yersinia pseudotuberculosis YPIII expressing yopE-luxAB treated 3 hrs before substrate addition measured after 15 mins by microplate reader. The gist of the method: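 Same calcium-depleted YPIII pIB102 cultures and compound exposure (1 h room temperature, then 2 h 37 °C). An aliquot of the bacterial suspension was mixed with 25 mM p-nitrophenyl phosphate, 40 mM MES pH 5.0, 1.6 mM DTT. Incubated 15 min at 37 °C, quenched with 1 M NaOH, absorbance read at 405 nm. Triplicates, repeated at least three times.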

Data set [9] has as its system Yersinia pseudotuberculosis. The data set can be described thus: Antibacterial activity against Yersinia pseudotuberculosis expressing pIB102 at 50 uM after 23 hrs by broth dilution assay. In kind it is functional, organism-based. Put shortly: (§2)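 Wild-type pIB102 grown overnight in LB at room temperature, diluted to OD600 = 0.1 in LB with 2.5 mM CaCl2. Compound added from DMSO stock to final 50 and 100 µM. Incubated at 37 °C with absorbance at 595 nm read over 23 h.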
(In general: Dilution methods test growth across graded concentrations, often in twofold steps.)

For data set [10], the system named is Escherichia coli. Briefly: Antibacterial activity against Escherichia coli DH5[alpha] at 50 uM after 23 hrs by broth dilution assay. Type of data set: functional, organism-based. The gist of the method:
(§3)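 Overnight LB culture of E. coli DH5α grown at 37 °C, diluted to OD600 0.1 in LB with 2.5 mM CaCl2; compound added from DMSO stock to final 50 or 100 µM. Incubated at 37 °C with absorbance at 595 nm followed over 23 h.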

Data set [11] relates to Yersinia pseudotuberculosis. The data set can be described thus: Antibacterial activity against Yersinia pseudotuberculosis expressing pIB102 at 100 uM after 23 hrs by broth dilution assay. Type of data set: functional, organism-based. The gist of the method: as §2
The subject of data set [12] is Escherichia coli. Briefly: Antibacterial activity against Escherichia coli DH5[alpha] at 100 uM after 23 hrs by broth dilution assay. Type of data set: functional, organism-based. Put shortly:
as §3

Data set [13] deals with Yersinia pseudotuberculosis YPIII. The data set can be described thus: Inhibition of T3S in Yersinia pseudotuberculosis YPIII expressing yopE-luxAB at 1.56 uM after 3 hrs by luciferase reporter gene assay. The gist of the method: as §1
A further data set concerns Chlamydia trachomatis. Briefly: Antibacterial activity against Chlamydia trachomatis infected in human HeLa 229 cells after 35 hrs by fluorescence microscopy. Type of data set: functional. Put shortly: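 HeLa 229 monolayers infected with C. trachomatis serovar L2, MOI 0.3; compounds diluted in RPMI 1640 with 10% FCS, 2 mM L-glutamine, 8 µg/mL gentamicin (DMSO final 1%) added 1 h post-infection at 50, 25, 12.5, 6.25, 3.13 µM. 35 h at 37 °C, 5% CO2; methanol fixation, immunostaining, fluorescence microscopy at 200×. MIC = lowest concentration with no intracellular inclusions; duplicates, ≥3 occasions.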

Data set [14] can be described thus: Cytotoxicity against human HeLa 229 cells assessed as cell viability at 50 uM after 28 hrs using resazurin staining by fluorescence microscopy. In kind it is cell-based. The conditions noted are these: read-out: Activity. The gist of the method: (§4)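 HeLa 229 viability measured at 50 and 25 µM using resazurin added 4 h before read-out; cell-free wells with medium plus compound exclude chemical reduction of resazurin. Scored relative to DMSO control, plus microscopic scoring; non-toxic defined as at least 70% viability versus control. Triplicates, repeated at least three times.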
In general terms: Resazurin is reduced to fluorescent resorufin, in cell work by metabolically active cells.

Data set [15] in a line: Cytotoxicity against human HeLa 229 cells assessed as cell viability at 25 uM after 28 hrs using resazurin staining by fluorescence microscopy. In kind it is cell-based. To be noted: read-out: Activity. The gist of the method:
as §4

Values after ≈ are worked out from the molar mass of the structure shown. Active and inactive are the calls of the source.

Chain of Tyrosine-protein phosphatase YopH (Yersinia pseudotuberculosis serotype I (strain IP32953)) (P08538 whole entry): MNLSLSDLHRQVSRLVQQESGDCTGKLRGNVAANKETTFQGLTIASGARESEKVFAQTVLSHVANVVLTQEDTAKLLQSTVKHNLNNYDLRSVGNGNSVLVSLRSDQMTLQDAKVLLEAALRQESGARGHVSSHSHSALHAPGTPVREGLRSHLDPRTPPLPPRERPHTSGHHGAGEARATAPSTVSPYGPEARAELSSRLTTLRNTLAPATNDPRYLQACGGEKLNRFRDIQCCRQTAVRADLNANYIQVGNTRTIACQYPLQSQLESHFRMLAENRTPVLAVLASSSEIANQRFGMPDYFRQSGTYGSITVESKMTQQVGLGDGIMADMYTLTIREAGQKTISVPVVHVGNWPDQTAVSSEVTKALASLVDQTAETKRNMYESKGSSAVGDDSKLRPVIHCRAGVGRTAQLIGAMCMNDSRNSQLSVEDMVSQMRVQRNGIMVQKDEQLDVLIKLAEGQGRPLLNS

Broadly, the inhibition is the drop in the measured response relative to a control, in per cent. `COc1ccc(Br)c(/C=N/NC(=O)c2ccncc2)c1O`: the inhibition in [1] came to 9%; in [2], 18%; in data set [3] it was 18%; in data set [4] it was 27%; in [5] it was 54%; in [6] it was 77%. In data set [7], the inhibition turned out to be 35%. The inhibition result in data set [8] was “inactive”. Further, the outcome (in [9]; in the data set with Escherichia coli [10]; in data set [11]; in the data set with Escherichia coli [12]) was inactive.

With `NC(=O)C(=O)N/N=C/c1c(O)cc(O)cc1O`, the inhibition was -1% in data set [13]; 5% in data set [1]; 17% in data set [2]; 17% in [3]; 26% in data set [4]; 51% in [5]. For the same molecule, the inhibition stood at 63% in data set [6] and 64% in data set [7]. Also, the inhibition result in data set [8] is “inactive”. Further, the result (in data set [9]; in the data set on Escherichia coli [10]; in [11]; with Escherichia coli [12]) was inactive.

As a reminder, the MIC is the lowest concentration that inhibits growth of the organism. With `COc1cc(Br)cc(/C=N/NC(=O)Cc2ccccc2)c1O`, the inhibition in data set [13] was determined as 10%; in data set [1], 18%; in data set [2], 12%; in data set [3] it was 15%; in [4], 9%; in data set [5] it was 22%. Besides, the inhibition was 57% in data set [6] and 65% in [7]. The result (in data set [9]; with Escherichia coli [10]; in [11]; in the data set with Escherichia coli [12]) was inactive. Further, the MIC entry with Chlamydia trachomatis was “inactive”. Also, the viability at 28 h, 50 µM in [14] was 33%. In addition, in data set [15], the viability at 28 h, 25 µM was 58%.

Take `COc1cccc(C(=O)N/N=C/c2cc(Br)ccc2O)c1`: the inhibition came to 6% in [13]; 15% in data set [1]; 8% in [2]; 15% in data set [3]; 22% in data set [4]; 44% in data set [5]. Further, the inhibition came out at 71% in [6] and 77% in data set [7]. Also, the outcome (in [9]; in the data set with Escherichia coli [10]; in [11]; in the data set on Escherichia coli [12]) was inactive. Further, 25 µM (≈ 8.73 µg/mL) was the least that counted as inhibitory in the data set on Chlamydia trachomatis (MIC). Also, in data set [14], the viability at 28 h, 50 µM was determined as 65%. Also, the viability at 28 h, 25 µM in data set [15] was found to be 73%.

With `O=C(Cc1ccccc1)N/N=C/c1cc(Br)ccc1O`, the inhibition was determined as 15% in [13]; 4% in [1]; 10% in data set [2]; 7% in [3]; 15% in data set [4]; 26% in data set [5]. The inhibition in data set [6] was determined as 39%; in data set [7], 50%. Besides, the outcome (in data set [9]; in the data set with Escherichia coli [10]; in data set [11]; in the data set on Escherichia coli [12]) was inactive. It took 50 µM (≈ 16.7 µg/mL) to inhibit growth against Chlamydia trachomatis (MIC). Moreover, the viability at 28 h, 50 µM in [14] was 74%. Besides, in data set [15], the viability at 28 h, 25 µM came out at 75%.

On to `CCN(CC)c1ccc(/C=N/NC(=O)c2ccc(OC)c(OC)c2)c(O)c1`, for which the inhibition turned out to be 14% in data set [1]; 14% in [2]; 29% in [3]; 44% in data set [4]; 66% in [5]; 66% in data set [6]. Besides, the inhibition in data set [7] was 56%. Moreover, the inhibition result in data set [8] was “inactive”. Also, the result (in [9]; in the data set on Escherichia coli [10]; in data set [11]; in the data set with Escherichia coli [12]) was inactive.

Turning to `COc1cc(C(=O)N/N=C/c2ccc(O)c(O)c2O)cc(OC)c1OC`, the inhibition is -10% in data set [13]; 11% in data set [1]; 14% in [2]; 19% in data set [3]; 31% in [4]; 50% in data set [5]. In addition, the inhibition was determined as 58% in [6] and 62% in data set [7]. In data set [8], the inhibition result is “inactive”. Besides, the result (in data set [9]; in the data set with Escherichia coli [10]; in data set [11]; in the data set on Escherichia coli [12]) was inactive.

With `O=C(N/N=C/c1cc(Br)ccc1O)c1ccccc1Cl`, the inhibition turned out to be 10% in [13]; 10% in data set [1]; 10% in data set [2]; 13% in data set [3]; 11% in data set [4]; 38% in data set [5]. Further, the figures for the inhibition in data set [6] and in data set [7] were 58% and 61%, respectively. Also, the result (in [9]; in the data set on Escherichia coli [10]; in [11]; in the data set on Escherichia coli [12]) was inactive. The minimal inhibitory concentration (MIC) in the data set with Chlamydia trachomatis was 50 µM (≈ 17.7 µg/mL). The viability at 28 h, 50 µM in data set [14] was 60%. In addition, the viability at 28 h, 25 µM in data set [15] came out at 77%.

For `Cc1ccc(C(=O)N/N=C/c2cc(C(C)(C)C)ccc2O)cc1`, the inhibition came out at 13% in data set [13]; 6% in data set [1]; 14% in data set [2]; 18% in data set [3]; 20% in data set [4]; 17% in data set [5]. Also, the inhibition in data set [6] came out at 24%; in [7], 25%. Moreover, the result (in data set [9]; in the data set with Escherichia coli [10]; in [11]; with Escherichia coli [12]) was inactive. This molecule also yielded an MIC in the data set with Chlamydia trachomatis of 50 µM (≈ 15.5 µg/mL). Further, the viability at 28 h, 50 µM in [14] was 79%. Further, in data set [15], the viability at 28 h, 25 µM amounted to 80%.

Consider `CC(C)(C)c1ccc(O)c(/C=N/NC(=O)Cc2ccccc2)c1`, for which the inhibition in data set [13] was found to be 9%; in data set [1] it was 13%; in data set [2], 9%; in data set [3], 4%; in data set [4], 10%; in data set [5], 26%. Also, the inhibition in data set [6] stood at 20%; in data set [7], 25%. Also, the result (in data set [9]; with Escherichia coli [10]; in [11]; in the data set with Escherichia coli [12]) was inactive. The MIC entry in the data set with Chlamydia trachomatis was “inactive”. Further, the viability at 28 h, 50 µM in data set [14] stood at 79%. In [15], the viability at 28 h, 25 µM came to 83%.
